Measured values from PMC7938327 (Journal of medicinal chemistry, 2017).
“Also recorded” adds a separate entry of the source.

Columns and labels:
human recombinant ATX [1] = target: T1, human recombinant ATX (Homo sapiens, UniProt Q13822); experiment: ATX lysophospholipase D activity, FS-3 hydrolysis; assay type: biochemical; details: FS-3 0 to 10 μM, inhibitor 0, 0.5 × IC50 or 2 × IC50; best global fit
human recombinant ATX [2] = target: T1, human recombinant ATX; experiment: ATX nucleotide pyrophosphatase activity, pNP-TMP hydrolysis; assay type: biochemical; details: 1 mM pNP-TMP, 4 nM ATX, compound 0 to 1 μM
Summary of the method: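 Human recombinant FLAG-tagged ATX was expressed in Sf9 insect cells and purified on anti-FLAG resin. Absorbance at 405 nm was read every 2 min for 1 h.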

LPA1 = LPA1 (Homo sapiens, UniProt Q92633); experiment: LPA-mediated Ca2+ mobilization, LPA1 RH7777 cells; assay type: cell-based; details: for antagonist activity at LPA1 (in words): LPA1-elicited Ca2+ responses
Summary of the method: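 Rat hepatoma RH7777 cells stably expressing LPA1 were seeded at 5 × 10^4 per well on poly-L-lysine, left overnight, then serum-deprived 4 h in HEPES-Krebs buffer pH 7.4. Cells were loaded 30 min with 4.5 μg/mL Fura-2AM plus 0.45% Pluronic F-127. […] The 340/510 and 380/510 nm ratio was read every 3.42 s for 70 s, normalized to LPA Emax, and fitted by variable-slope regression for IC50.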

[3] = target: T2, purified recombinant ENPP6 (Homo sapiens, UniProt Q6UWR7); experiment: ENPP6 inhibition, pNPPC hydrolysis; assay type: biochemical; details: 10 μM pNPPC, 10 nM ENPP6, compound 0 to 10 μM; data not shown
T2 sequence (Q6UWR7 23-440): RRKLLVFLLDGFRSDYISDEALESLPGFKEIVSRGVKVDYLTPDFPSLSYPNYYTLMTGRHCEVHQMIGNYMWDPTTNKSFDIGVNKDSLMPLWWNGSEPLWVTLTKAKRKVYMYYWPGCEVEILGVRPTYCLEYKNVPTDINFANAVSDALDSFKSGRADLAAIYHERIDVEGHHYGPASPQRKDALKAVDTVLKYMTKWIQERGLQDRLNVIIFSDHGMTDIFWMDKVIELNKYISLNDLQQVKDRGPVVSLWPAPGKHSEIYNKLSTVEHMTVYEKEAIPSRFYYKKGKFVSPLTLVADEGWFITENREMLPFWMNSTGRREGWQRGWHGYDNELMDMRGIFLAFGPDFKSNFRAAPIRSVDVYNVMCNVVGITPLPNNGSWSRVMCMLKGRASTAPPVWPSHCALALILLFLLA
Summary of the method: (§1)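 Purified recombinant enzyme (0 or 10 nM) was incubated with 10 μM pNPPC and 0–10 μM test compound in triplicate wells. Buffers were 100 mM Tris, 500 mM NaCl, 0.05% Triton, pH 9.0 for ENPP6, and 50 mM Tris, 150 mM NaCl, 10 mM taurocholate, pH 8.5 for ENPP7. Absorbance at 405 nm was read every 2 min for 1 h.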

[4] = target: T3, purified recombinant ENPP7 (Homo sapiens, UniProt Q6UWV6); experiment: ENPP7 inhibition, pNPPC hydrolysis; assay type: biochemical; details: 10 μM pNPPC, 10 nM ENPP7, compound 0 to 10 μM; data not shown
T3 sequence (Q6UWV6 22-458): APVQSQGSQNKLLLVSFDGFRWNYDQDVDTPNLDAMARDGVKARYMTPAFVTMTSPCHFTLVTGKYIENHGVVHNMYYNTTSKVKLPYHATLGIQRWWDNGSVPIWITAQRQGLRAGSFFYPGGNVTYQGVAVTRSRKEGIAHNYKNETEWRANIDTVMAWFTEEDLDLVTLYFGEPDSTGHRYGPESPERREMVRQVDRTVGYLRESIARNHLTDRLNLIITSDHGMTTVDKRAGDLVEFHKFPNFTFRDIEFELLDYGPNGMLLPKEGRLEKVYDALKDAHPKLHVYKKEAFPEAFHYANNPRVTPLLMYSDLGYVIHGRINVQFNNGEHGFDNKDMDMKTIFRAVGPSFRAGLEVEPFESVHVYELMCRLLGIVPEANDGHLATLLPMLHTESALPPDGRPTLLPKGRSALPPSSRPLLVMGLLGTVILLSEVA
Summary of the method: as §1

[5] = system: A2058 human melanoma cells; experiment: ATX-mediated in vitro invasion assay; assay type: cell-based; details: exogenous LPC and recombinant ATX; for inhibition of A2058 cell invasion, screen at 10 μM: compared with 30; for inhibition of A2058 cell invasion (in words): dose–response
[6] = In vitro stability in 4T1 cell culture by LC-MS; assay type: in vitro ADME, mouse; details: 40 h of exposure to 4T1 cells
[7] = system: 4T1 breast cancer cell line; experiment: Chemoresistance of 4T1 cells to paclitaxel; assay type: cell-based, mouse; details: for LD50 to PT with ATX inhibitor pretreatment: 24 h pretreatment with 3 μM compound, then PT 48 h
[8] = system: 4T1-TaxR cancer stem-like cells (mammospheres); experiment: 4T1-TaxR mammosphere viability with paclitaxel; assay type: cell-based, mouse
LPA2 = LPA2 (Homo sapiens, UniProt Q9HBW0); experiment: LPA-mediated Ca2+ mobilization, LPA2 MEF cells; assay type: cell-based; details: read-out: LPA2 Emax
LPA3 = target: T4, LPA3 (Homo sapiens, UniProt Q9UBY5); experiment: LPA-mediated Ca2+ mobilization, LPA3 RH7777 cells; assay type: cell-based; details: RH7777, read-out: LPA3 Emax
T4 sequence (Q9UBY5 1-353): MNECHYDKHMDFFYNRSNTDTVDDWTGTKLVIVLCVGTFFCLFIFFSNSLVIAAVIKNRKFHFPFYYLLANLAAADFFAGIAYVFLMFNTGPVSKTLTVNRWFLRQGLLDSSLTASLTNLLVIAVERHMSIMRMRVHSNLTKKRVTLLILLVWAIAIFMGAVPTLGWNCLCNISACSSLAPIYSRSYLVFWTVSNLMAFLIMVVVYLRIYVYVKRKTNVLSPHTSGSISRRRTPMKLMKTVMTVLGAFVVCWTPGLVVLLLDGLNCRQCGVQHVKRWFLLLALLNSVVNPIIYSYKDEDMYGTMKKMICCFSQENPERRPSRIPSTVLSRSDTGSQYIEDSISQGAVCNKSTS

LPA4 = LPA4 (Homo sapiens, UniProt Q99677); experiment: LPA-mediated Ca2+ mobilization, LPA4 CHO cells; assay type: cell-based; details: read-out: LPA4 Emax
LPA5 = LPA5 (Homo sapiens, UniProt Q9H1C0); experiment: LPA-mediated Ca2+ mobilization, LPA5 B103 cells; assay type: cell-based; details: LPA 18:1 alone; normalized to percentage of LPA 18:1 Emax
Chain of LPA5 (Q9H1C0 whole entry, species assumed): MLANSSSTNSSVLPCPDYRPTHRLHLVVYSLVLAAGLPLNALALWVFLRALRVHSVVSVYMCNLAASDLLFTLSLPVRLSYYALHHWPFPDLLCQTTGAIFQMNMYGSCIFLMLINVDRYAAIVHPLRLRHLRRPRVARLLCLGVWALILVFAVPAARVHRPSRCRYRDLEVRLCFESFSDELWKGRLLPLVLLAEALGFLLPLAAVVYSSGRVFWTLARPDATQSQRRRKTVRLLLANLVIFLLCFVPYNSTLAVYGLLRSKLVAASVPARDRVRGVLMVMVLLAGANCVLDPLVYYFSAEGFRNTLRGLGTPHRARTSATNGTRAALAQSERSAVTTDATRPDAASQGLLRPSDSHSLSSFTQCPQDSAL

Chain of LPA1 (Q92633 whole entry, species assumed): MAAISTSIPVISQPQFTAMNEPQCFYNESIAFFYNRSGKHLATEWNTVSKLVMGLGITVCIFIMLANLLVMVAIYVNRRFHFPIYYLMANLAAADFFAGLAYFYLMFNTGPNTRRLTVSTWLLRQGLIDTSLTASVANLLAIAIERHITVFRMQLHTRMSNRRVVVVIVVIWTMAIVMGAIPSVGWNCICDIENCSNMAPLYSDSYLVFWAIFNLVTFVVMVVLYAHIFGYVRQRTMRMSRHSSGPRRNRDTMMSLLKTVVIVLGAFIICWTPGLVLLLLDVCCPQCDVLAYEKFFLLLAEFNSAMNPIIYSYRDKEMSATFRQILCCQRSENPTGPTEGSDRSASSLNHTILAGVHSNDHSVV
Chain of LPA2 (Q9HBW0 whole entry, species assumed): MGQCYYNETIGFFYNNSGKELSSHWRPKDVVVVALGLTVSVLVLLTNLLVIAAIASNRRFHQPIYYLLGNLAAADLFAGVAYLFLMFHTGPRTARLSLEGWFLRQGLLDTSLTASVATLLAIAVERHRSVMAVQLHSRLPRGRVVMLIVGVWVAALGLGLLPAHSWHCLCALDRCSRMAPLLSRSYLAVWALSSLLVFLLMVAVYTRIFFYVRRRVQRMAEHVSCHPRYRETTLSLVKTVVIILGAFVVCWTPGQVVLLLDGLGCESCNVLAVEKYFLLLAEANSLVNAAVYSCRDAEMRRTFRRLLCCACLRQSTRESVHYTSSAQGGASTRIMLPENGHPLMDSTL
Chain of LPA4 (Q99677 whole entry, species assumed): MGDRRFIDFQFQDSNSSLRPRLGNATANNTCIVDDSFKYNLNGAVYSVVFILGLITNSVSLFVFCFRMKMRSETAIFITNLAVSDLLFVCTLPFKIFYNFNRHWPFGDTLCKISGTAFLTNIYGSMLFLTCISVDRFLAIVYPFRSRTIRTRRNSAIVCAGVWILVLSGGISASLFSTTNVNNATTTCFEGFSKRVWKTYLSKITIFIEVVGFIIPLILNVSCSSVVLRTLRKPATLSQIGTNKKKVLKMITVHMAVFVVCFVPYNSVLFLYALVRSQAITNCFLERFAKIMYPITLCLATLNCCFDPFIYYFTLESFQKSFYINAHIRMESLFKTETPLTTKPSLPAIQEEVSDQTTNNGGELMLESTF

Row | Emax (LPA1; RH7777, read-out: LPA1 Emax) [%] | Emax (LPA2) [%] | Emax (LPA3) [%] | Emax (LPA4) [%] | LPA5 μEmax (LPA5) | SMILES | mechanism (human recombinant ATX [1]) | pNP-TMP inhibition (human recombinant ATX [2]) | antagonist activity at LPA1 (in words) (LPA1) | inhibitory activity for ENPP6 [3] | inhibitory activity for ENPP7 [4] | inhibition of A2058 cell invasion, screen at 10 μM [5] | inhibition of A2058 cell invasion (in words) [5] | in vitro stability (in words) [6] | LD50 to PT with ATX inhibitor pretreatment [7] [nM] | resensitization of cancer stem-like cells to PT (in words) ([8]; 4T1-TaxR cells) | further reduction of cell viability compared to PT alone ([8]; 4T1-TaxR mammospheres, PT 100 nM, compound 5 μM, 3 days) | PT LD50 for reducing cell growth by 50%, applied alone ([7]; PT 48 h, no ATX inhibitor) [nM]
1 | – | – | – | – | – | O=C(Nc1cc(F)c(F)c(F)c1)c1cc(S(=O)(=O)N2CCOCC2)c(Cl)cc1Cl [Compound 3b, 2,4-Dichloro-5-(morpholinosulfonyl)-N-(3,4,5-trifluorophenyl)-benzamide] | competitive | sparing effects on hydrolysis of the nucleotide substrate pNP-TMP and none | weak antagonist action; also recorded: exhibited antagonist activity; also recorded: effective in antagonizing LPA1-elicited Ca^2+ responses | lack inhibitory action | lack inhibitory action | as effective as 30 | inhibit ATX-dependent invasion; also recorded: dose dependently decreased A2058 cell invasion | significant stability | 127 | potently reduced in vitro chemotherapeutic resistance; also recorded: effectively resensitized | 25–30% | –
2 | – | – | – | – | – | O=C(Nc1cc(F)c(Cl)c(F)c1)c1cc(S(=O)(=O)N2CCOCC2)c(Cl)cc1Cl [Compound 3f, 2,4-Dichloro-N-(4-chloro-3,5-difluorophenyl)-5-(morpholinosulfonyl)benzamide] | competitive | none | weak antagonist action; also recorded: exhibited antagonist activity; also recorded: effective in antagonizing LPA1-elicited Ca^2+ responses | lack inhibitory action | lack inhibitory action | as effective as 30 | dose dependently decreased A2058 cell invasion | significant stability | 66 | – | – | –
3 | 100 | 100 | 100 | 100 | 100.00 ± 0.00 | CCCCCCCC/C=C\CCCCCCCC(=O)OCC(O)COP(=O)(O)O (centres unmarked) [LPA 18:1] | – | – | – | – | – | – | – | – | – | – | – | –
4 | – | – | – | – | – | CC(=O)O[C@H]1C(=O)[C@@]2(C)[C@H]([C@H](OC(=O)c3ccccc3)[C@]3(O)C[C@H](OC(=O)[C@H](O)[C@@H](NC(=O)c4ccccc4)c4ccccc4)C(C)=C1C3(C)C)[C@]1(OC(C)=O)CO[C@@H]1C[C@@H]2O [PT, paclitaxel, reference compound] | – | – | – | – | – | – | – | – | – | – | – | 202
